Where two headings read alike, the source gives them in different places.
Key:
Gq/11 G-proteins [1] = target: T1, Gq/11 G-proteins (Homo sapiens, UniProt P08172); format: binding, Chinese hamster; conditions: Gq/11; for pα: cooperativity between agonist and [3H]GDP binding
T1 sequence (P08172 1-466): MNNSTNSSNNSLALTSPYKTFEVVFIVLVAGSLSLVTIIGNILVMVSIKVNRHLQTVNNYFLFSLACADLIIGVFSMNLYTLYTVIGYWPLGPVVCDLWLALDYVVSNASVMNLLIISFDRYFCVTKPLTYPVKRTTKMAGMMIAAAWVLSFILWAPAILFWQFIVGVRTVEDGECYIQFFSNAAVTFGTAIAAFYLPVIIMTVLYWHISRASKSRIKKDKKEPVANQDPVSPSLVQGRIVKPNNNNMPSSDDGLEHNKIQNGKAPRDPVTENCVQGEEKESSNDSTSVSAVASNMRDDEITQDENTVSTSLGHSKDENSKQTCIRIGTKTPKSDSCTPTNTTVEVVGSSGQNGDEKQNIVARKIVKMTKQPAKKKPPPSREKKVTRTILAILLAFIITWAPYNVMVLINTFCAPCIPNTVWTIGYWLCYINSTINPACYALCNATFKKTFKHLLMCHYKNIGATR

[2] = target: T2, human M2 muscarinic receptor (Homo sapiens, UniProt P08172); test: Agonist-stimulated [35S]GTPγS binding to membranes from M2 CHO cells; format: biochemical; conditions: for nH: Hill coefficient, Eqn 2
T2 sequence (P08172 1-466): T1 sequence (P08172 1-466)

[3] = test system: wild-type (non-transfected) CHO cells; test: [35S]GTPγS binding at wild-type; format: biochemical, Chinese hamster
How it was run: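 Membranes were incubated 60 min with 50 µM GDP and agonist. They were then incubated with 500 pM [³⁵S]GTPγS for 20 min at 30°C in 100 mM NaCl, 20 mM Na-HEPES, 10 mM MgCl₂ (pH 7.4) with 1 mM DTT, about 10 µg protein per sample. Non-specific binding was taken with 1 µM GTPγS. Read-out was filtration and scintillation counting.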

Gi/o G-proteins [4] = target: T3, Gi/o G-proteins (Homo sapiens, UniProt P08172); test: biochemical; format: binding, Chinese hamster; conditions: Gi/o; for pα: cooperativity between agonist and [3H]GDP binding
T3 sequence (P08172 1-466): T1 sequence (P08172 1-466)

Gq/11 G-proteins [5] = target: T1, Gq/11 G-proteins; test: [35S]GTPγS binding to Gq/11 G-proteins; format: biochemical, Chinese hamster; conditions: Gq/11
Gi/o G-proteins [6] = test: Kinetics of 500 nM [3H]GDP binding to Gi/o G-proteins; parameters: species or system Chinese hamster
Gs/olf G-proteins [7] = test: Kinetics of 500 nM [3H]GDP binding to Gs/olf G-proteins; parameters: species or system Chinese hamster
Gs/olf G-proteins [8] = target: T4, Gs/olf G-proteins (Homo sapiens, UniProt P08172); test: biochemical; format: biochemical, Chinese hamster; conditions: Gs/olf
T4 sequence (P08172 1-466): T1 sequence (P08172 1-466)

[9] = target: T5, M2 receptor-G-protein complex (Homo sapiens, UniProt P08172); format: binding; conditions: for factor of cooperativity α between binding of [3H]GDP and agonist (pα): 10 µM [3H]GDP, GDP-less membranes, n=3
T5 sequence (P08172 1-466): T1 sequence (P08172 1-466)

Gs/olf G-proteins [10] = target: T4, Gs/olf G-proteins; test: biochemical; format: binding, Chinese hamster; conditions: Gs/olf; for pα: cooperativity between agonist and [3H]GDP binding
Gi/o G-proteins [11] = target: T3, Gi/o G-proteins; test: biochemical; format: biochemical, Chinese hamster; conditions: Gi/o
[12] = test system: G-proteins in GDP-less membranes of CHO-M2 cells; test: Kinetics of [35S]GTPγS binding to GDP-less membranes; parameters: species or system Chinese hamster; conditions: for Beq of [35S]GTPγS: GDP-less membranes
How it was run: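 GDP-less CHO-M2 membranes, 30°C. Association of 1 nM [³⁵S]GTPγS was measured after 20 min pre-incubation with buffer or 100 µM agonist, ±50 µM GDP. For dissociation, membranes were preloaded 90 min with 1 nM [³⁵S]GTPγS ±50 µM GDP, then chased with 1 µM GTPγS alone or with agonist. Filtration on glass-fibre filters, scintillation counting. Three experiments in quadruplicate; exponential association/dissociation fits.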

[13] = target: T5, M2 receptor-G-protein complex; format: binding; conditions: for reduction of agonist affinity by GDP (factor of cooperativity β): Eqn 8, GDP-less membranes, 1 nM [3H]NMS
[14] = test system: G-proteins in GDP-less membranes of CHO-M2 cells; test: Kinetics of [3H]GDP binding to GDP-less membranes; parameters: species or system Chinese hamster
How it was run: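 GDP-less CHO-M2 membranes, 30°C. Association of 500 nM [³H]GDP was measured after 20 min pre-incubation with buffer, 10 or 100 µM agonist, or 0.1 µM antagonist. For dissociation, membranes were prelabelled with 500 nM [³H]GDP for 180 min, then chased with 50 µM GDP alone or with ligand. Slow and fast rate constants came from biphasic fits.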

[15] = target: T2, human M2 muscarinic receptor; test: Competition of agonists with 1 nM [3H]NMS binding; conditions: for pKi: monophasic
[16] = test system: G-proteins in GDP-less membranes of CHO-M2 cells; test: Equilibrium [3H]GDP binding to GDP-less membranes; parameters: species or system Chinese hamster
How it was run: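 GDP-less membranes from CHO-M2 cells were made by treatment with 1 M ammonium sulphate for 3 h at 4°C, then renatured 1 h in 20% glycerol. Incubation was 5 h at 30°C in 100 mM NaCl, 20 mM Na-HEPES, 10 mM MgCl₂ (pH 7.4) with 1 mM DTT. Assays were homologous competition at 1 or 5 µM [³H]GDP, plus saturation. Non-specific binding was taken with 50 µM GDP. Three experiments, quadruplicate; Hill-equation fits.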

[17] = 100 µM carbachol, presence of 50 µM GDP
[18] = equilibrium dissociation constant of agonist, Eqn 7

C[N+](C)(C)CCOC(N)=O [Carbachol]
pα (Gq/11 G-proteins [1]): −0.85 ± 0.09
maximal increase of [35S]GTPγS binding (Emax) [2]: threefold
nH [2]: 0.81 ± 0.05
effect on [35S]GTPγS binding [3]: no effect
pα (Gi/o G-proteins [4]): −2.3 ± 0.2
EMAX (Gq/11 G-proteins [5]): 1.61 ± 0.02 fold increase over basal binding
Beq1 of [3H]GDP (Gi/o G-proteins [6]; 10 µM carbachol): 1.7 ± 0.2 fmol·µg^−1 protein
decrease of [3H]GDP equilibrium binding (Gi/o G-proteins [6]; 10 µM carbachol): 1.8 fold
f2 of [3H]GDP dissociation (Gi/o G-proteins [6]; 10 µM carbachol): 38 ± 4%
Beq1 of [3H]GDP (Gi/o G-proteins [6]; 100 µM carbachol): 0.35 ± 0.03 fmol·µg^−1 protein
decrease of [3H]GDP equilibrium binding (Gi/o G-proteins [6]; 100 µM carbachol): ninefold
f2 of [3H]GDP dissociation (Gi/o G-proteins [6]; 100 µM carbachol): 36 ± 5%
slowing of association of [3H]GDP in comparison to fast sites (Gi/o G-proteins [6]; 100 µM carbachol): 12 fold
Beq of [3H]GDP (Gs/olf G-proteins [7]; 10 µM carbachol): 0.43 ± 0.02 fmol·µg^−1 protein
decrease of [3H]GDP equilibrium binding (Gs/olf G-proteins [7]; 10 µM carbachol): 1.9 fold
Beq of [3H]GDP (Gs/olf G-proteins [7]; 100 µM carbachol): 0.10 ± 0.01 fmol·µg^−1 protein
decrease of [3H]GDP equilibrium binding (Gs/olf G-proteins [7]; 100 µM carbachol): 8.1 fold
effect on [3H]GDP binding association rate (Gs/olf G-proteins [7]; 10 and 100 µM carbachol): no effect
EMAX (Gs/olf G-proteins [8]): 1.82 ± 0.05 fold increase over basal binding
factor of cooperativity α between binding of [3H]GDP and agonist (pα) [9]: −2.3 ± 0.2
pα (Gs/olf G-proteins [10]): −1.2 ± 0.1
EMAX (Gi/o G-proteins [11]): 2.89 ± 0.06 fold increase over basal binding
effect on kinetics of [35S]GTPγS binding ([12]; 100 µM carbachol, absence of GDP): did not change
effect on rate of dissociation of [35S]GTPγS [12, 17]: no effect
increase of equilibrium binding of [35S]GTPγS [12, 17]: fourfold
Beq of [35S]GTPγS ([12]; 50 µM GDP +100 µM carbachol): 4.85 ± 0.19 ^*a fmol·µg^−1protein
Beq of [35S]GTPγS ([12]; no GDP, +100 µM carbachol): 5.70 ± 0.25 fmol·µg^−1protein
reduction of agonist affinity by GDP (factor of cooperativity β) [13]: 200 fold
slowing of [3H]GDP association, faster fraction ([14]; 10 µM carbachol): twofold

C[N+](C)(C)Cc1ccco1 [Furmethide]
pα (Gq/11 G-proteins [1]): −0.32 ± 0.05
pKA (Gq/11 G-proteins [1]; [18]): 7.17 ± 0.06
maximal increase of [35S]GTPγS binding (Emax) [2]: 3.1 fold increase
EMAX [fold over basal] ([2]; 500 pM [35S]GTPγS, 50 µM GDP): 3.12 ± 0.08 fold over basal
nH [2]: 0.82 ± 0.05
EC50 ([2]; read-out: half-effective concentrations (EC50), stimulation of [35S]GTPγS binding): 7 µM
pα (Gi/o G-proteins [4]): −2.4 ± 0.2
pKA (Gi/o G-proteins [4]; [18]): 7.13 ± 0.05
EMAX (Gq/11 G-proteins [5]): 1.20 ± 0.01 fold increase over basal binding
pEC50 (Gq/11 G-proteins [5]): 4.72 ± 0.06
pKi ([15]; +1 µM GTPγS): 4.76 ± 0.05
pKi ([15]; +50 µM GDP): 4.77 ± 0.05
pKi high ([15]; Control (crude membranes)): 7.12 ± 0.09
pKi low ([15]; Control (crude membranes)): 4.78 ± 0.08
flow[%] ([15]; Control (crude membranes), fraction of receptors in low-affinity state): 50 ± 9%
flow[%] ([15]; GDP-less membranes): 9.6 ± 3.8 %
pKi high ([15]; GDP-less membranes): 7.77 ± 0.08
pKi low ([15]; GDP-less membranes): 4.87 ± 0.09
EMAX (Gs/olf G-proteins [8]): 1.70 ± 0.02 fold increase over basal binding
pEC50 (Gs/olf G-proteins [8]): 4.76 ± 0.03
factor of cooperativity α between binding of [3H]GDP and agonist (pα) [9]: −2.4 ± 0.3
pα (Gs/olf G-proteins [10]): −1.0 ± 0.1
pKA (Gs/olf G-proteins [10]; [18]): 7.10 ± 0.05
EMAX (Gi/o G-proteins [11]): 2.95 ± 0.09 fold increase over basal binding
pEC50 (Gi/o G-proteins [11]): 5.34 ± 0.10
reduction of agonist affinity by GDP (factor of cooperativity β) [13]: 250 fold

Nc1nc2c(ncn2[C@@H]2O[C@H](COP(=O)(O)OP(=O)(O)O)[C@@H](O)[C@H]2O)c(=O)[nH]1 [GDP, guanosine diphosphate]
IC50 ([16]; read-out: IC50, homologous competition, 1 µM [3H]GDP): 4.48 µM
IC50 ([16]; read-out: IC50, homologous competition, 5 µM [3H]GDP): 8.55 µM
Kd ([16]; read-out: KD for [3H]GDP from homologous competition): 3.49 µM
Kd ([16]; read-out: KD, saturation binding, 0.3 to 10 µM [3H]GDP): 3.47 ± 0.03 µM
Beq1 (Gi/o G-proteins [6]; Control): 2.1 ± 0.2 fmol·µg^−1 protein
Beq2 (Gi/o G-proteins [6]; Control): 1.1 ± 0.1 fmol·µg^−1 protein
f2 (Gi/o G-proteins [6]; Control): 37 ± 5%
koff1 (Gi/o G-proteins [6]; Control): 0.00583 ± 0.0005 s⁻¹
koff2 (Gi/o G-proteins [6]; Control): 0.000667 ± 6.7e-05 s⁻¹
Beq, mono-exponential fit (Gi/o G-proteins [6]; control conditions (absence of carbachol), n=3): 2.8 ± 0.3 fmol·µg·prot^−1
Beq (Gs/olf G-proteins [7]; Control): 0.81 ± 0.04 fmol·µg^−1 protein
koff (Gs/olf G-proteins [7]; Control): 0.00112 ± 0.00012 s⁻¹
equilibrium dissociation constant for [3H]GDP (pKA) ([9]; Eqn 7, all four agonists, mean ± SD, n=12): 5.51 ± 0.05
Beq of [35S]GTPγS ([12]; 50 µM GDP): 1.21 ± 0.12 fmol·µg^−1protein
decrease of equilibrium binding of [35S]GTPγS ([12]; addition of 50 µM GDP): 4.7 fold
effect on rate of dissociation of [35S]GTPγS ([12]; addition of 50 µM GDP): did not change
slowing of rate of association of [35S]GTPγS ([12]; addition of 50 µM GDP): 3.2 fold
factor of cooperativity α between [3H]NMS and GDP ([13]; GDP-less membranes): 1
effect of GDP on [3H]NMS binding ([13]; absence of agonist): no effect
koff fast ([14]; 500 nM [3H]GDP, no ligand): 0.00122 s⁻¹
sites with koff slow ([14]; 500 nM [3H]GDP, no ligand): 40%
